# According to ChEMBL document CHEMBL4017509, “A Dual Modulator of Farnesoid X Receptor and Soluble Epoxide Hydrolase To Counter Nonalcoholic Steatohepatitis” (J Med Chem, 2017):
# The source made the active and inactive calls. The calls are words filed in the database; no cut-off is given here.
# Experiments:
# [1] = molecular target: Retinoic acid receptor alpha (Homo sapiens) (UniProt P10276); assay: Transactivation of human GAL4-fused RARalpha ligand binding domain expressed in […] cells at 10 uM after 12 to 14 hrs by dual-glo luciferase reporter gene assay; type: cell-based
# Retinoic acid receptor alpha (Homo sapiens), sequence (P10276 whole entry, the tested form may be a part): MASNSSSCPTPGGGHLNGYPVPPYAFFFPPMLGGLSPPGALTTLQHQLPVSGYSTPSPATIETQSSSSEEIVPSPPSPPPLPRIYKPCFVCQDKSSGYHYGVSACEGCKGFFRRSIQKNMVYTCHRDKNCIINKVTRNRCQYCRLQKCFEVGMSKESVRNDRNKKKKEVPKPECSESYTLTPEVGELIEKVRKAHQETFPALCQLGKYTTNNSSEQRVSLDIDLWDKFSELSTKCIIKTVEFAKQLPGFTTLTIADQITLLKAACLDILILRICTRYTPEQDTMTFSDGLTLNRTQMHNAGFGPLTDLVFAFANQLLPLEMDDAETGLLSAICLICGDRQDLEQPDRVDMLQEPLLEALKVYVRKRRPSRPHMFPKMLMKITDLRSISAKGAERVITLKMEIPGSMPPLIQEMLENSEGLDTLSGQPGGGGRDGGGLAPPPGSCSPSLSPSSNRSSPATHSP
# Outline: (§1)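 HEK293T cells in DMEM/10% FCS, Opti-MEM before Lipofectamine LTX transfection with pFR-Luc reporter, pRL-SV40 and pFA-CMV GAL4–LBD plasmid. 5 h later compound in 0.1% DMSO, Opti-MEM, overnight (12−14 h). Dual luciferase; firefly/renilla ×1000 = RLU, fold over DMSO control; triplicates, ≥3 independent repeats.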
# Mus musculus = assay: In vivo activation of FXR in C57BL/6JRj mouse liver assessed as CYP7A1 mRNA expression at 10 mg/kg, po measured up to 480 mins post dose by qRT-PCR analysis relative to control; type: ADME, organism-based; conditions: 8 h
# Outline: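 Male C57BL/6JRj mice (23−26 g), single oral 10 mg/kg in water with 1% HPMC/Tween 80 (99:1); vehicle group n = 3, treated n = 6. Livers taken 8 h postdose, snap-frozen; cells pressed through 40 μm strainer, total RNA extracted, qRT-PCR with ΔΔCt, % of vehicle.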
# [2] = molecular target: Retinoic acid receptor beta (Homo sapiens) (UniProt P10826); assay: Transactivation of human GAL4-fused RARbeta ligand binding domain expressed in […] cells at 10 uM after 12 to 14 hrs by dual-glo luciferase reporter gene assay; type: cell-based; outline: as §1
# Retinoic acid receptor beta (Homo sapiens), sequence (P10826 whole entry, the tested form may be a part): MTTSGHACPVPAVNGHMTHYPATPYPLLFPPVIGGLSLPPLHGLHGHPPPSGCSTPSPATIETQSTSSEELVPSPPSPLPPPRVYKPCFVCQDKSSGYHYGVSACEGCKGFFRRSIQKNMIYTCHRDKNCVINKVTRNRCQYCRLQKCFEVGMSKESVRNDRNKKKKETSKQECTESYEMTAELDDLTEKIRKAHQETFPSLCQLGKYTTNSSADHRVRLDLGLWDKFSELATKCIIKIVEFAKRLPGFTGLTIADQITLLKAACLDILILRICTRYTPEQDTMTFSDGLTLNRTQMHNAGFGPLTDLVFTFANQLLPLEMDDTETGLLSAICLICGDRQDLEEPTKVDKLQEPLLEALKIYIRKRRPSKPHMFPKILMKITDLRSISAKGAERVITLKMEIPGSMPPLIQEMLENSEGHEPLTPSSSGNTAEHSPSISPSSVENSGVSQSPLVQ
# HepG2 = assay: Cytotoxicity against human HepG2 cells up to 100 uM after 48 hrs by WST1 assay; type: cell-based; conditions: hepg2, 48 h
# [3] = molecular target: Vitamin D3 receptor (Homo sapiens) (UniProt P11473); assay: Transactivation of human GAL4-fused VDR ligand binding domain expressed in […] cells at 10 uM after 12 to 14 hrs by dual-glo luciferase reporter gene assay; type: cell-based; outline: as §1
# Vitamin D3 receptor (Homo sapiens), sequence (P11473 whole entry, the tested form may be a part): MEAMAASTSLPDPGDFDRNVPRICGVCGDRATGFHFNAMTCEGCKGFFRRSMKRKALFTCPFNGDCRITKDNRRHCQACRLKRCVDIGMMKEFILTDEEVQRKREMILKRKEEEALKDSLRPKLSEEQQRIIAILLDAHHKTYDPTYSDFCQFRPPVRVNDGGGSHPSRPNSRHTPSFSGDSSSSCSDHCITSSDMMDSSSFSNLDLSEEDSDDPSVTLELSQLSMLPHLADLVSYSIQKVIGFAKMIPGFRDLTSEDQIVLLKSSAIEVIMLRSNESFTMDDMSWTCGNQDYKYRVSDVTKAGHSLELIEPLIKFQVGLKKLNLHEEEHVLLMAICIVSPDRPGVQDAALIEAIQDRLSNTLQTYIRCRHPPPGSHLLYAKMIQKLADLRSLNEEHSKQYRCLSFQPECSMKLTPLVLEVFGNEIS
# [4] = molecular target: T1, Bile acid receptor (Homo sapiens) (UniProt Q96RI1); assay: Transactivation of FXR in human HepG2 cells assessed as FGF19 mRNA expression at 1 uM after 8 to 16 hrs by SYBR green based qRT-PCR analysis relative to DMSO control; type: cell-based
# T1 sequence (whole entry): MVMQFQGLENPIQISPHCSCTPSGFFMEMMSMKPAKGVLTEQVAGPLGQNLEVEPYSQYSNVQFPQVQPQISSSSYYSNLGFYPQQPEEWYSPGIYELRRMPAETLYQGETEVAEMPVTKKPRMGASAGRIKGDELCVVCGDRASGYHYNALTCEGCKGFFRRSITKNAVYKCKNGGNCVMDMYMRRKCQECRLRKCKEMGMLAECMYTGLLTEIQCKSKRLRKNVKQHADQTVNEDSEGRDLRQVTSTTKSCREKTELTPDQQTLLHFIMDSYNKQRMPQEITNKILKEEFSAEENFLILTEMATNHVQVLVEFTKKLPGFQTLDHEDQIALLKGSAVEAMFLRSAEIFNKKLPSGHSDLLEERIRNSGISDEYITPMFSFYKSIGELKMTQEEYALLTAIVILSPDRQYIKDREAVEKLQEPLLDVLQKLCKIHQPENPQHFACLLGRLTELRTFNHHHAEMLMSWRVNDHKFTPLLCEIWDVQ
# Outline: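 HepG2 cells incubated with test compound (0.1 and 1 μM) or 0.1% DMSO for 8 or 16 h, washed in cold PBS, RNA extracted; target mRNA by SYBR Green qRT-PCR, duplicate samples, ≥4 independent experiments; comparative ΔΔCt with GAPDH reference, vehicle set as 100%.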
# [5] = molecular target: Retinoic acid receptor RXR-gamma (Homo sapiens) (UniProt P48443); assay: Transactivation of human GAL4-fused RXRgamma ligand binding domain expressed in […] cells at 10 uM after 12 to 14 hrs by dual-glo luciferase reporter gene assay; type: cell-based; outline: as §1
# Retinoic acid receptor RXR-gamma (Homo sapiens), sequence (P48443 whole entry, the tested form may be a part): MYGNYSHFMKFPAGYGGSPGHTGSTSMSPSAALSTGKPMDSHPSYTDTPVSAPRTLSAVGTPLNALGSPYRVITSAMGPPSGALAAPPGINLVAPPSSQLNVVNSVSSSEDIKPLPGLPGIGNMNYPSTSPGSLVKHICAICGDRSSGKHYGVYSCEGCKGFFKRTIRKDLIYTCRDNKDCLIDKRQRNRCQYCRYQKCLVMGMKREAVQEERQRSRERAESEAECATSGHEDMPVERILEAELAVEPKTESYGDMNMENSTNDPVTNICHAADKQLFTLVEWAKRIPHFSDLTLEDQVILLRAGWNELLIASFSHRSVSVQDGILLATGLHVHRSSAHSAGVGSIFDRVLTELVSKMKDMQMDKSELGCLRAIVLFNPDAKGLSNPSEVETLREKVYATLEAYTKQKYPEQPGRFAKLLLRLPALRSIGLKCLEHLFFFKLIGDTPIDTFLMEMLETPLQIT
# Bile acid receptor = molecular target: T2, Bile acid receptor (Homo sapiens, UniProt Q96RI1); assay: Transactivation of FXR in human HepG2 cells assessed as CYP7A1 mRNA expression at 0.1 uM after 8 to 16 hrs by SYBR green based qRT-PCR analysis relative to DMSO control; type: ADME, cell-based
# T2 sequence (Q96RI1 whole entry): T1 sequence (whole entry)
# Outline: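 HepG2 cells incubated with compound (0.1 or 1 μM) or 0.1% DMSO for 8 or 16 h, washed with cold PBS, RNA extracted. Quantified by SYBR Green real-time PCR, duplicate samples, at least four independent experiments. ΔΔCt method with GAPDH as reference gene. Expressed as % of vehicle (set to 100%), mean ± SEM.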
# [6] = Tmax in C57BL/6JRj mouse at 10 mg/kg, po measured up to 480 mins post dose by LC-MS analysis; type: ADME, organism-based; conditions: in vivo
# Outline: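 Male C57BL/6JRj mice (23−26 g), six dosed once orally at 10 mg/kg in water with 1% HPMC/Tween 80 (99:1), three vehicle. Tail-vein blood (20 μL) at 15, 30, 60, 120, 240 and 480 min, last by retro-orbital puncture. Blood spiked, acetonitrile precipitation with griseofulvin internal standard, LC−MS on phenyl-hexyl column. Noncompartmental PK analysis.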
# [7] = molecular target: T3, Bifunctional epoxide hydrolase 2 (Homo sapiens) (UniProt P34913); assay: Inhibition of sEH in human HepG2 cells assessed as NF-kappaB mRNA expression at 1 uM after 8 to 16 hrs by SYBR green based qRT-PCR analysis relative to DMSO control; type: cell-based
# T3 sequence (whole entry): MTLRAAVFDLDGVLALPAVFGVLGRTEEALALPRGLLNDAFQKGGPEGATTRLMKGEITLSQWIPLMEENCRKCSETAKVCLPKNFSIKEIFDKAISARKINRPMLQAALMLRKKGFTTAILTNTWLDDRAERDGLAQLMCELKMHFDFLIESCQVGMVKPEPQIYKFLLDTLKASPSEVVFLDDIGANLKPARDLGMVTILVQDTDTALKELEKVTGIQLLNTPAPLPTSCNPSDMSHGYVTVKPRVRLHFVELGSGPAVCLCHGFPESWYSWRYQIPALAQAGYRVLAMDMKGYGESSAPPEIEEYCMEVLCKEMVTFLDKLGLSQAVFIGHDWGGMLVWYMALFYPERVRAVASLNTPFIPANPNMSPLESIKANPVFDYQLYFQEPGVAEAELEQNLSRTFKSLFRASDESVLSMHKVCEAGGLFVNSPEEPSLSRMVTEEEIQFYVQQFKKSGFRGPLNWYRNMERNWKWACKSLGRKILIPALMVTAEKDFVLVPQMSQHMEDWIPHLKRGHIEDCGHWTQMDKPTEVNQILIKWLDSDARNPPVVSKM
# Outline: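 HepG2 cells treated with compound or 0.1% DMSO vehicle; NF-κB mRNA quantified by SYBR Green qRT-PCR, comparative ΔΔCt with GAPDH reference; expressed as % of vehicle (100%).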
smiles,measurement,setting,value
CC(C)(C)c1ccc(C(=O)NCc2ccc(NS(C)(=O)=O)cc2Cl)cc1,Activity,[1],inactive
same,Activity,Mus musculus,70%
same,Activity,[2],inactive
same,Activity,HepG2,Non-Toxic
same,Activity,[3],inactive
same,Activity,[4],325%
same,Activity,[5],inactive
same,Activity,Bile acid receptor,50%
same,Tmax,[6],30 min
same,inhibition,[7],17.6%
